Assay results reported in ChEMBL document CHEMBL3271979, “Inhibition of solid tumors by nitrosoureas. 1. Lewis lung carcinoma” (1977).
The source made the active and inactive calls. The rule behind the calls is not given here.

Experiments:
Mus musculus [1] = experiment: Antitumor activity against mouse advanced Lewis lung carcinoma allografted in BDF1 mouse assessed as disease cure at 60 mg/kg, ip administered as single dose on 7th day post-tumor implantation measured for 80 days post-drug treatment; assay type: functional, organism-based; parameters: dose 60 mg/kg
Method in brief: (§1)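 BDF1 mice (C57Blk/6 × DBA/2) implanted sc by trocar with Lewis lung tumor fragments of about 40 mg, taken only from bacteriologically sterile donor tumors. Mice bearing tumors of about 400 mg (day 6-7) were selected. Each received a single ip dose on day 7, at or below the LD10 in normal mice. Groups were of 10 mice. Tumor weight was taken from calipers as w = ab²/2, measured at least twice weekly. Matched non-tumor mice served as toxicity controls.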

Mus musculus [2] = experiment: Antitumor activity against mouse advanced Lewis lung carcinoma allografted in BDF1 mouse assessed as complete regression of established tumor at 60 mg/kg, ip administered as single dose on 7th day post-tumor implantation; assay type: functional, organism-based; parameters: dose 60 mg/kg; method in brief: as §1
[3] = Antitumor activity against mouse early Lewis lung carcinoma allografted in BDF1 mouse assessed as increase in host life span at 60 mg/kg, ip administered as single dose on 1 or 2 days post-tumor implantation; assay type: functional; conditions: route intraperitoneal
Method in brief: (§2)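 BDF1 mice (C57Blk/6 × DBA/2) implanted sc by trocar with ~40 mg Lewis lung tumor fragments from bacteriologically sterile donor tumors. Single ip dose on day 1 or 2, as a solution or suspension in water (CMC or gum acacia) or saline (HPC or Tween 80). Read-out is […]. Same-dose toxicity controls were run in nontumor-bearing mice.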

Mus musculus [4] = experiment: Antitumor activity against mouse advanced Lewis lung carcinoma allografted in ip dosed BDF1 mouse assessed as complete regression of established tumor administered as single dose on day 6 or 7 post-tumor implantation; assay type: functional, organism-based; method in brief: as §1
[5] = Antitumor activity against mouse advanced Lewis lung carcinoma allografted in BDF1 mouse assessed as increase in host life span at 60 mg/kg, ip administered as single dose on 7th day post-tumor implantation; assay type: functional; conditions: route intraperitoneal
Method in brief: (§3)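 BDF1 mice (C57Blk/6 × DBA/2) implanted sc by trocar with about 40 mg Lewis lung tumor fragments from bacteriologically sterile donors. Advanced-disease groups held tumors of about 400 mg by day 6-7, sized by caliper (w = ab²/2). Single ip injection on day 7, in water or saline vehicle, at or below the LD10 in normal mice. Tumors measured at least twice weekly.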

[6] = Antitumor activity against mouse advanced Lewis lung carcinoma allografted in BDF1 mouse assessed as increase in host life span at 40 mg/kg, ip administered as single dose on 7th day post-tumor implantation; assay type: functional; conditions: route intraperitoneal; method in brief: as §3
[7] = Antitumor activity against mouse advanced Lewis lung carcinoma allografted in ip dosed BDF1 mouse assessed as increase in host lifespan administered as single dose on day 6 or 7 post-tumor implantation; assay type: functional
Method in brief: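 Advanced Lewis lung model: about 40 mg fragments implanted sc by trocar into BDF1 mice, and mice with tumors of about 400 mg (day 6-7) selected. Tumor weight from calipers, w = ab²/2. Agent given as one ip dose in distilled water or physiological saline. Nontumor-bearing mice received matching doses as toxicity controls.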

[8] = Antitumor activity against mouse early Lewis lung carcinoma allografted in BDF1 mouse assessed as time delay in tumor growth at 40 mg/kg, ip administered as single dose on 1 or 2 days post-tumor implantation; assay type: functional; conditions: route intraperitoneal
Method in brief: (§4)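 BDF1 mice (C57Blk/6 × DBA/2) implanted sc by trocar with ~40 mg Lewis lung tumor fragments from bacteriologically sterile donors. A single ip dose was given on day 1 or 2, as a solution or suspension in water or saline with suspending agent, at ≤0.5 ml. Tumors were measured by caliper at least twice weekly, with weight = ab²/2. Delay was taken as the days for the tumor to reach 1 g.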

[9] = Antitumor activity against mouse early Lewis lung carcinoma allografted in ip dosed BDF1 mouse assessed as disease cure administered as single dose on 1 or 2 days post-tumor implantation measured for 80 days post-drug treatment; assay type: functional
Method in brief: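 BDF1 mice implanted sc by trocar with ~40 mg Lewis lung fragments from sterile donor tumors. A single ip dose was given on day 1 or 2 after implant, in water or saline vehicle. Cures were scored in animals observed for at least 80 days after treatment. Drug-toxicity controls were matched non-tumor-bearing mice monitored for body weight and deaths.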

Mus musculus [10] = experiment: Antitumor activity against mouse advanced Lewis lung carcinoma allografted in BDF1 mouse assessed as complete regression of established tumor at 40 mg/kg, ip administered as single dose on 7th day post-tumor implantation; assay type: functional, organism-based; parameters: dose 40 mg/kg; method in brief: as §1
[11] = Antitumor activity against mouse early Lewis lung carcinoma allografted in BDF1 mouse assessed as increase in host life span at 40 mg/kg, ip administered as single dose on 1 or 2 days post-tumor implantation; assay type: functional; conditions: route intraperitoneal; method in brief: as §2
Mus musculus [12] = experiment: Antitumor activity against mouse advanced Lewis lung carcinoma allografted in BDF1 mouse assessed as disease cure at 40 mg/kg, ip administered as single dose on 7th day post-tumor implantation measured for 80 days post-drug treatment; assay type: functional, organism-based; parameters: dose 40 mg/kg; method in brief: as §3
[13] = Ratio of ED50 for antitumor activity against mouse L1210 cells allografted in ip dosed mouse to LD10 for mouse
Mus musculus [14] = experiment: Antitumor activity against mouse advanced Lewis lung carcinoma allografted in ip dosed BDF1 mouse assessed as disease cure administered as single dose on day 6 or 7 post-tumor implantation; assay type: functional, organism-based; method in brief: as §1
[15] = Antitumor activity against mouse early Lewis lung carcinoma allografted in BDF1 mouse assessed as time delay in tumor growth at 60 mg/kg, ip administered as single dose on 1 or 2 days post-tumor implantation; assay type: functional; conditions: route intraperitoneal; method in brief: as §4
[16] = Antitumor activity against mouse early Lewis lung carcinoma allografted in BDF1 mouse assessed as time delay in tumor growth at 152 mg/kg, ip administered as single dose on 1 or 2 days post-tumor implantation; assay type: functional; conditions: route intraperitoneal; method in brief: as §4
[17] = Antitumor activity against mouse early Lewis lung carcinoma allografted in BDF1 mouse assessed as increase in host life span at 152 mg/kg, ip administered as single dose on 1 or 2 days post-tumor implantation; assay type: functional; conditions: route intraperitoneal; method in brief: as §2
[18] = Antitumor activity against mouse early Lewis lung carcinoma allografted in BDF1 mouse assessed as increase in host life span at 67 mg/kg, ip administered as single dose on 1 or 2 days post-tumor implantation; assay type: functional; conditions: route intraperitoneal; method in brief: as §2
[19] = Antitumor activity against mouse advanced Lewis lung carcinoma allografted in BDF1 mouse assessed as increase in host life span at 171 mg/kg, ip administered as single dose on 7th day post-tumor implantation; assay type: functional; conditions: route intraperitoneal; method in brief: as §3
[20] = Antitumor activity against mouse early Lewis lung carcinoma allografted in BDF1 mouse assessed as time delay in tumor growth at 67 mg/kg, ip administered as single dose on 1 or 2 days post-tumor implantation; assay type: functional; conditions: route intraperitoneal; method in brief: as §4
[21] = Antitumor activity against mouse advanced Lewis lung carcinoma allografted in BDF1 mouse assessed as increase in host life span at 18 mg/kg, ip administered as single dose on 7th day post-tumor implantation; assay type: functional; conditions: route intraperitoneal; method in brief: as §3
Mus musculus [22] = experiment: Antitumor activity against mouse advanced Lewis lung carcinoma allografted in BDF1 mouse assessed as complete regression of established tumor at 12 mg/kg, ip administered as single dose on 7th day post-tumor implantation; assay type: functional, organism-based; parameters: dose 12 mg/kg; method in brief: as §1
[23] = Antitumor activity against mouse advanced Lewis lung carcinoma allografted in BDF1 mouse assessed as increase in host life span at 12 mg/kg, ip administered as single dose on 7th day post-tumor implantation; assay type: functional; conditions: route intraperitoneal; method in brief: as §3
L1210 = experiment: Antitumor activity against mouse L1210 cells allografted in ip dosed mouse assessed as disease cure administered as single dose; assay type: functional, organism-based
Mus musculus [24] = experiment: Antitumor activity against mouse advanced Lewis lung carcinoma allografted in BDF1 mouse assessed as disease cure at 18 mg/kg, ip administered as single dose on 7th day post-tumor implantation measured for 80 days post-drug treatment; assay type: functional, organism-based; parameters: dose 18 mg/kg; method in brief: as §1
Mus musculus [25] = experiment: Antitumor activity against mouse advanced Lewis lung carcinoma allografted in BDF1 mouse assessed as complete regression of established tumor at 18 mg/kg, ip administered as single dose on 7th day post-tumor implantation; assay type: functional, organism-based; parameters: dose 18 mg/kg; method in brief: as §1
Mus musculus [26] = experiment: Antitumor activity against mouse advanced Lewis lung carcinoma allografted in BDF1 mouse assessed as disease cure at 12 mg/kg, ip administered as single dose on 7th day post-tumor implantation measured for 80 days post-drug treatment; assay type: functional, organism-based; parameters: dose 12 mg/kg; method in brief: as §1
[27] = Antitumor activity against mouse early Lewis lung carcinoma allografted in BDF1 mouse assessed as increase in host life span at 210 mg/kg, ip administered as single dose on 1 or 2 days post-tumor implantation; assay type: functional; conditions: route intraperitoneal; method in brief: as §2
[28] = Antitumor activity against mouse early Lewis lung carcinoma allografted in BDF1 mouse assessed as time delay in tumor growth at 315 mg/kg, ip administered as single dose on 1 or 2 days post-tumor implantation; assay type: functional; conditions: route intraperitoneal; method in brief: as §4
[29] = Antitumor activity against mouse early Lewis lung carcinoma allografted in BDF1 mouse assessed as time delay in tumor growth at 210 mg/kg, ip administered as single dose on 1 or 2 days post-tumor implantation; assay type: functional; conditions: route intraperitoneal; method in brief: as §4
Mus musculus [30] = experiment: Antitumor activity against mouse advanced Lewis lung carcinoma allografted in BDF1 mouse assessed as disease cure at 316 mg/kg, ip administered as single dose on 7th day post-tumor implantation measured for 80 days post-drug treatment; assay type: functional, organism-based; parameters: dose 316 mg/kg; method in brief: as §1
[31] = Antitumor activity against mouse early Lewis lung carcinoma allografted in BDF1 mouse assessed as increase in host life span at 315 mg/kg, ip administered as single dose on 1 or 2 days post-tumor implantation; assay type: functional; conditions: route intraperitoneal; method in brief: as §2
[32] = Antitumor activity against mouse advanced Lewis lung carcinoma allografted in BDF1 mouse assessed as increase in host life span at 316 mg/kg, ip administered as single dose on 7th day post-tumor implantation; assay type: functional; conditions: route intraperitoneal; method in brief: as §3

O=NN(CCCl)C(=O)N[C@H]1CC[C@H](CCl)CC1
Activity (Mus musculus [1]): inactive
inhibition (Mus musculus [2]): inactive
ILS at 60 mg/kg [3]: 87%
inhibition (Mus musculus [4]): inactive
ILS at 60 mg/kg [5]: 109%
ILS at 40 mg/kg [6]: 51%
ILS [7]: >25%
Time [8]: 5.2 days
Activity [9]: 10%
inhibition (Mus musculus [10]): inactive
ILS at 40 mg/kg [11]: 74%
Activity (Mus musculus [12]): inactive
Ratio [13]: 0.6
Activity (Mus musculus [14]): inactive
Time [15]: 4.3 days

O=NN(CCCl)C(=O)N[C@H]1CC[C@H](NC(=O)N(CCCl)N=O)CC1
Time [16]: 4 days
ILS at 152 mg/kg [17]: 41%
ILS at 67 mg/kg [18]: 34%
Activity [9]: 10%
Ratio [13]: 0.3
Activity (Mus musculus [14]): Active
ILS at 171 mg/kg [19]: 146%
Time [20]: 2 days

CC(=O)OC[C@H]1CC[C@H](NC(=O)N(CCCl)N=O)CC1
inhibition (Mus musculus [4]): inactive
ILS at 18 mg/kg [21]: 65%
inhibition (Mus musculus [22]): inactive
ILS [7]: >25%
ILS at 12 mg/kg [23]: 26%
Activity [9]: 10%
Activity (L1210): inactive
Activity (Mus musculus [24]): inactive
inhibition (Mus musculus [25]): inactive
Activity (Mus musculus [26]): inactive
Activity (Mus musculus [14]): inactive

CC(C)(C)[C@H]1CC[C@H](NC(=O)N(CCCl)N=O)CC1
ILS at 210 mg/kg [27]: 24%
Time [28]: 22 days
Time [29]: 4.1 days
inhibition (Mus musculus [4]): Active
Activity (Mus musculus [30]): inactive
Activity [9]: 10%
Ratio [13]: 0.6
ILS at 315 mg/kg [31]: 19%
Activity (Mus musculus [14]): inactive
ILS at 316 mg/kg [32]: 41%
